Data set [1] addresses 5-hydroxytryptamine receptor 1B (Homo sapiens, UniProt P28222). As to the kind of experiment: Compound was evaluated for binding affinity against human cloned 5-hydroxytryptamine 1B receptor in CHO cells using [3H]5-HT as the radioligand. Format: cell-based. In short, it runs like this: (§1)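 Radioligand binding to human cloned receptors: 5-HT1A in HEK 293 cells with [3H]-8-OH-DPAT; 5-HT1B and 5-HT1E in CHO cells with [3H]-5-HT; 5-HT2B in HEK 293 cells with [3H]-5-HT; D2 and D3 in CHO cells with [125I]-iodosulpride. Values are the mean of at least two determinations, each within 0.2 log unit of the mean.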

The target in data set [2] is 5-hydroxytryptamine receptor 1D (Homo sapiens, UniProt P28221). As to the kind of experiment: Compound was evaluated for binding affinity against human cloned 5-hydroxytryptamine 1D receptor in CHO cells using [3H]5-HT as the radioligand. The class given is cell-based.
Data set [3] deals with 5-hydroxytryptamine receptor 1E (Homo sapiens, UniProt P28566). As to the kind of experiment: Compound was evaluated for binding affinity against human cloned 5-hydroxytryptamine 1E receptor in CHO cells using [3H]5-HT as the radioligand. Format: cell-based. The essentials:
as §1

In data set [4] the target is 5-hydroxytryptamine receptor 2A (Homo sapiens, UniProt P28223). As to the kind of experiment: Compound was evaluated for binding affinity against human cloned 5-hydroxytryptamine 2A receptor in HEK 293 cells using [3H]ketanserin as the radioligand. Format: cell-based, HEK293.
Data set [5] deals with T1, 5-hydroxytryptamine receptor 1F (Homo sapiens, UniProt P30939).
T1 sequence (P30939 whole entry): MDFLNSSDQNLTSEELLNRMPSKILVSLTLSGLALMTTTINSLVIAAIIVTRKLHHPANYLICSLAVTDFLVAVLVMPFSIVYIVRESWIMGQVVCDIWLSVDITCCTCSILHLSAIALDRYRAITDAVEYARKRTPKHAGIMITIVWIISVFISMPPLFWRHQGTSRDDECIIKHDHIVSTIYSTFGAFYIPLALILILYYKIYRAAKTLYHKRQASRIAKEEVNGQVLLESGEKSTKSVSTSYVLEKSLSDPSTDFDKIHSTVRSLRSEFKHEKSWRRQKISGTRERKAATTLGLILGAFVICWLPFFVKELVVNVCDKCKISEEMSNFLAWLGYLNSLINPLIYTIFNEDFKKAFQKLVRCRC
As to the kind of experiment: Compound was evaluated for binding affinity against human cloned 5-hydroxytryptamine 1F receptor in CHO cells using [3H]-5-HT as the radioligand. The class given is cell-based.

Data set [6] deals with T2, 5-hydroxytryptamine receptor 2C (Homo sapiens, UniProt P28335).
T2 sequence (P28335 whole entry): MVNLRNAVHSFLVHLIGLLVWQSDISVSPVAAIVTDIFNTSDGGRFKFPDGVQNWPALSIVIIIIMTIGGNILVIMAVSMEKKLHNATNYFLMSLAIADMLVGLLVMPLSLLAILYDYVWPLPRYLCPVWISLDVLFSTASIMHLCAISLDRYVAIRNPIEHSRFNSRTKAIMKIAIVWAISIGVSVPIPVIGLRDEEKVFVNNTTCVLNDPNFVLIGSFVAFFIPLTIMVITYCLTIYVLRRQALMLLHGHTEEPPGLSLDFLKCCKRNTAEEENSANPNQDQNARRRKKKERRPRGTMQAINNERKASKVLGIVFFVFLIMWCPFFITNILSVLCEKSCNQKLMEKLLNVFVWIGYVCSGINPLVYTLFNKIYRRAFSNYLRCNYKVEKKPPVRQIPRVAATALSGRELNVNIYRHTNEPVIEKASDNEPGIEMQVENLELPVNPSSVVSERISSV
As to the kind of experiment: Compound was evaluated for binding affinity against human cloned 5-hydroxytryptamine 2C receptor in HEK 293 cells using [3H]mesulergine as the radioligand. The class given is cell-based, HEK293.

Data set [7] deals with 5-hydroxytryptamine receptor 2B (Homo sapiens, UniProt P41595). As to the kind of experiment: Compound was evaluated for binding affinity against human cloned 5-HT2B receptor in HEK 293 cells using [3H]5-HT as the radioligand. Format: cell-based, HEK293. The essentials: as §1
Data set [8] addresses 5-hydroxytryptamine receptor 4 (Homo sapiens, UniProt Q13639). As to the kind of experiment: Compound was evaluated for the binding affinity against human cloned 5-hydroxytryptamine 4 receptor in HeLa cells using [3H]-LSD as the radioligand. Format: cell-based.
Data set [9] has as its target 5-hydroxytryptamine receptor 6 (Homo sapiens, UniProt P50406). As to the kind of experiment: Binding affinity against human 5-hydroxytryptamine 6 receptor.
The species named for data set [10] is Rattus norvegicus. As to the kind of experiment: Blood: Brain distribution ratio is determined in rat. The class given is ADME, organism-based. In short, it runs like this: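 Rats received iv infusion for 8 h, and the brain:blood ratio was taken at steady state.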
Data set [11] is described as follows: Bioavailability in rat (dose 3 mg/kg in 1% methylcellulose ). The class given is ADME, organism-based. To be noted: in vivo. The essentials: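 Oral suspension dose of 3 mg/kg in 1% methylcellulose (v/v) aq to rats (n=3). Blood levels were measured by LC/MS/MS to derive AUC/dose and bioavailability.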
Data set [12] is described as follows: Plasma Clearance measured at steady-state following iv infusion at 0.6 mg/kg/h in rats. Format: ADME, organism-based. The arrangement: route intravenous. The settings on record: rat, 0.6 mg/kg/h infusion.
Data set [13] addresses T3, Alpha-1B adrenergic receptor (Homo sapiens, UniProt P35368).
T3 sequence (P35368 whole entry): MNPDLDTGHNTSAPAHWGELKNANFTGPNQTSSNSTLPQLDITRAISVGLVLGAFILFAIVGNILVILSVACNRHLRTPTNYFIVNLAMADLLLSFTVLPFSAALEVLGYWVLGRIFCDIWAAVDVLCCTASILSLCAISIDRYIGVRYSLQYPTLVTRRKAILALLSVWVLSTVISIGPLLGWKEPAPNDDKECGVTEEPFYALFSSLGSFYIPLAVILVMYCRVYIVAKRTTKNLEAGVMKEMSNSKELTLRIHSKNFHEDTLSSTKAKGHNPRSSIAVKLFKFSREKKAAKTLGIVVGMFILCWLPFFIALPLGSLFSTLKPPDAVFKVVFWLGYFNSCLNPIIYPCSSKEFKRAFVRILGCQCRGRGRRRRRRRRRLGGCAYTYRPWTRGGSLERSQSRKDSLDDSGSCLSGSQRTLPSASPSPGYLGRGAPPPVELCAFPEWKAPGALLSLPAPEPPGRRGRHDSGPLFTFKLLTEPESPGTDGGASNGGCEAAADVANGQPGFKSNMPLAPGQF
As to the kind of experiment: Compound was evaluated for binding affinity against Alpha-1B adrenergic receptor.

The target in another data set is D(3) dopamine receptor (Homo sapiens, UniProt P35462). As to the kind of experiment: Compound was evaluated for binding affinity against Dopamine receptor D3 in CHO cells using [125I]iodosulpiride as the radioligand. Format: cell-based. In short, it runs like this:
as §1

The target in a further data set is D(2) dopamine receptor (Homo sapiens, UniProt P14416). As to the kind of experiment: Compound was evaluated for binding affinity against Dopamine receptor D2 in CHO cells using [125I]iodosulpiride as the radioligand. Format: cell-based. The essentials:
as §1

In data set [14] the target is T4, 5-hydroxytryptamine receptor 1A (Homo sapiens, UniProt P08908).
T4 sequence (P08908 whole entry): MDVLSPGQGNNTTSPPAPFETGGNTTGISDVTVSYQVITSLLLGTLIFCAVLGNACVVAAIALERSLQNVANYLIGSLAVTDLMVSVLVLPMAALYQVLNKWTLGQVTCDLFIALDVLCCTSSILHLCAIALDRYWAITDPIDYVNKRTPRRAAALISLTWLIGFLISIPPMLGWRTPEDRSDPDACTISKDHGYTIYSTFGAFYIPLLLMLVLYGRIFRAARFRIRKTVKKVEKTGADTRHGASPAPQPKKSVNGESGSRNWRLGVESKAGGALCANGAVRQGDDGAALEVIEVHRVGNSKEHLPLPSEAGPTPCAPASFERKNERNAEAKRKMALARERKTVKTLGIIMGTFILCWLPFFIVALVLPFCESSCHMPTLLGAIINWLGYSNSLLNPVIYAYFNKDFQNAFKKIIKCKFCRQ
As to the kind of experiment: Compound was evaluated for binding affinity against human cloned 5-hydroxytryptamine 1A receptor in HEK 293 cells using [3H]8-OH-DPAT as the radioligand. The class given is cell-based, HEK293. In short, it runs like this: as §1

The target of data set [15] is T5, 5-hydroxytryptamine receptor 7 (Homo sapiens, UniProt P34969). As to the kind of experiment: Compound was evaluated for binding affinity against human cloned 5-hydroxytryptamine 7 receptor in HEK 293 cells using [3H]5-CT as the radioligand (n=3). Format: cell-based, HEK293.
For data set [16], the target named is T5, 5-hydroxytryptamine receptor 7. As to the kind of experiment: Displacement of [3H]-5-CT from human 5-hydroxytryptamine 7 receptor expressed in HEK-293 cells. The class given is cell-based, HEK293.
Data set [17] in a line: Bioavailability in rat (dose 10 mg/kg in 10% Encapsin and 2% DMSO p.o.). To be noted: in vivo, po.
The nature of data set [18]: Bioavailability was determined upon 10 mg/kg in 1% methylcellulose peroral administration in rats. The class given is ADME, organism-based. The settings on record: rat, in vivo, po. The essentials:
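Rats were given 10 mg/kg orally as a suspension in 1% methylcellulose (v/v) aq (n=3). Blood drug levels were determined by LC/MS/MS, and AUC/dose and bioavailability were derived from them.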

The test system of data set [19] is Rattus norvegicus. As to the kind of experiment: Pharmacokinetic property( plasma concentration) was determined upon 10 mg/kg in 1% methylcellulose peroral administration in rats. The class given is ADME, organism-based. Further details: dose 10 mg/kg, route oral. To be noted: in vivo, po.

Each structure is given as a SMILES string.

5-hydroxytryptamine receptor 2B, sequence (P41595 whole entry): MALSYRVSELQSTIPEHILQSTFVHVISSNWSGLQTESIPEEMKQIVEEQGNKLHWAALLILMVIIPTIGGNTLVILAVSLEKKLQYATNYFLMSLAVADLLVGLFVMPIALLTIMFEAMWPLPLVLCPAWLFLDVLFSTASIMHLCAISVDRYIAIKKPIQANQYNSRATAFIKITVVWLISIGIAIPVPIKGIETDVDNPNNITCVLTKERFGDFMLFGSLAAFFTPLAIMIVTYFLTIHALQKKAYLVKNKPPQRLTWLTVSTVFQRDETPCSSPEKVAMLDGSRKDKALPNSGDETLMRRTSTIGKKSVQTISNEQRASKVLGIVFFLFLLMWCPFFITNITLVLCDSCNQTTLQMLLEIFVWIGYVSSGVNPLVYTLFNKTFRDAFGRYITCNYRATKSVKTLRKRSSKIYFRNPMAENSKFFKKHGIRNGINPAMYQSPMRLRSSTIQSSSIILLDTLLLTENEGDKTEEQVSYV
T5 sequence (P34969 whole entry): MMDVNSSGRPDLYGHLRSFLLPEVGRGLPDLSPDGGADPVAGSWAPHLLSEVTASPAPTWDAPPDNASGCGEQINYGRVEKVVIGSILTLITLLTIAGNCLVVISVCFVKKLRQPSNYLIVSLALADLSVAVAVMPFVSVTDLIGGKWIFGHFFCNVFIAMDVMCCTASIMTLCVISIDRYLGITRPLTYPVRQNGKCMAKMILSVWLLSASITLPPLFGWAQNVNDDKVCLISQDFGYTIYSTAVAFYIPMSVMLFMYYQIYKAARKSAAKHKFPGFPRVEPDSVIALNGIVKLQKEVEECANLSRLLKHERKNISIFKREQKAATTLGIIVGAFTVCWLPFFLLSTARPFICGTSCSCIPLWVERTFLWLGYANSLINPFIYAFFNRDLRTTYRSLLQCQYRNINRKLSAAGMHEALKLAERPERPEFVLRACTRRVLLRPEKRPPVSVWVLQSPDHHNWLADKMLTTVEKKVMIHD
D(3) dopamine receptor, sequence (P35462 whole entry): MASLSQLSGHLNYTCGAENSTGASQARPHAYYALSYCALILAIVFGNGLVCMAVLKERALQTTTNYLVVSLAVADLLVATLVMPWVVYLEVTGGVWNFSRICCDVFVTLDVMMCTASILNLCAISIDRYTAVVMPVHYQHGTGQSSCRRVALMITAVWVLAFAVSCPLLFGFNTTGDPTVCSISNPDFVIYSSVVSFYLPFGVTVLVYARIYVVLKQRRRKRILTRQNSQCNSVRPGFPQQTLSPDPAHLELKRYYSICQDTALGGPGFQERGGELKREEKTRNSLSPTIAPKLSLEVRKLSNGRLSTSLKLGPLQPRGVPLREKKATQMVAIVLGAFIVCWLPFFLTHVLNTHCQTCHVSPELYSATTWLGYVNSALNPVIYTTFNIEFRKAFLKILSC
5-hydroxytryptamine receptor 1E, sequence (P28566 whole entry): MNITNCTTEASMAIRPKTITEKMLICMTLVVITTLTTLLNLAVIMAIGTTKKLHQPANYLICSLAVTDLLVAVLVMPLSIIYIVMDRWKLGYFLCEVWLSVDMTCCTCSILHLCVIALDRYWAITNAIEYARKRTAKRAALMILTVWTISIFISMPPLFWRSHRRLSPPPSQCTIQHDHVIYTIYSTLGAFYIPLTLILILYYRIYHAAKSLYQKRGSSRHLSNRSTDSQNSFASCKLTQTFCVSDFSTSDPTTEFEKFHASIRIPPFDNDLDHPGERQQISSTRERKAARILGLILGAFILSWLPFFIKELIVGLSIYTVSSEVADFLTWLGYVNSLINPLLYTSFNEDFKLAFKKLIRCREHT
5-hydroxytryptamine receptor 4, sequence (Q13639 whole entry): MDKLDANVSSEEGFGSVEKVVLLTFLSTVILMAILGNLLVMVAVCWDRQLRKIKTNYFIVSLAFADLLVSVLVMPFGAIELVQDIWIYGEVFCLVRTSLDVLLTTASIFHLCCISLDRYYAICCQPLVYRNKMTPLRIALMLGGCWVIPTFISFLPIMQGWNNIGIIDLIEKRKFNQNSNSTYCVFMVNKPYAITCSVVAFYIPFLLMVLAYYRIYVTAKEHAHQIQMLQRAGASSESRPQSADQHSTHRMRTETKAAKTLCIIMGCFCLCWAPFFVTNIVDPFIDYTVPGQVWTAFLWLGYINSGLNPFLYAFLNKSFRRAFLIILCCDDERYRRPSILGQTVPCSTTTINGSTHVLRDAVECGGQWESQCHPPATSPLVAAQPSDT
5-hydroxytryptamine receptor 2A, sequence (P28223 whole entry): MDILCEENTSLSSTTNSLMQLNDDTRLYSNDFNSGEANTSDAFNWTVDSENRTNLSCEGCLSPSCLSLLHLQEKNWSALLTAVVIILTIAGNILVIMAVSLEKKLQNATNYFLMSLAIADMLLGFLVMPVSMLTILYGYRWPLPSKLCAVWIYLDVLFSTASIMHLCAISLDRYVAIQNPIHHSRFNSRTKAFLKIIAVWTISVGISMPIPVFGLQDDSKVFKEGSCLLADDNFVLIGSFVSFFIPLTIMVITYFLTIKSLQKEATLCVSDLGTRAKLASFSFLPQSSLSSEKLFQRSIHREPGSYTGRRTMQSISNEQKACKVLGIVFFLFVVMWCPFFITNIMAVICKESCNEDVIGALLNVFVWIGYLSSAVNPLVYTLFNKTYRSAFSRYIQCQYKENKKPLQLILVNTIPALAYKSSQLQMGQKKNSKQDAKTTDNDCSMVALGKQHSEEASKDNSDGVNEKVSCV
5-hydroxytryptamine receptor 1B, sequence (P28222 whole entry): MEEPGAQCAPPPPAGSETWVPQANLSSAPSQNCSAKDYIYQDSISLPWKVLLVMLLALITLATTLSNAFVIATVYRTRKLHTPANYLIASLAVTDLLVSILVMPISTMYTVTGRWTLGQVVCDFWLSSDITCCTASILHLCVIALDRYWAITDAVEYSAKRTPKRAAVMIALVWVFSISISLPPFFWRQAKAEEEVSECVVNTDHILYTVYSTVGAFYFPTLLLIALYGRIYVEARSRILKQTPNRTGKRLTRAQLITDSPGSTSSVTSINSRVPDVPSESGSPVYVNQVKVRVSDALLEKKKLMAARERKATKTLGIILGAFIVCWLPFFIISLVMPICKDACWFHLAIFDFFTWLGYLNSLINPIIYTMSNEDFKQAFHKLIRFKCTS
5-hydroxytryptamine receptor 1D, sequence (P28221 whole entry): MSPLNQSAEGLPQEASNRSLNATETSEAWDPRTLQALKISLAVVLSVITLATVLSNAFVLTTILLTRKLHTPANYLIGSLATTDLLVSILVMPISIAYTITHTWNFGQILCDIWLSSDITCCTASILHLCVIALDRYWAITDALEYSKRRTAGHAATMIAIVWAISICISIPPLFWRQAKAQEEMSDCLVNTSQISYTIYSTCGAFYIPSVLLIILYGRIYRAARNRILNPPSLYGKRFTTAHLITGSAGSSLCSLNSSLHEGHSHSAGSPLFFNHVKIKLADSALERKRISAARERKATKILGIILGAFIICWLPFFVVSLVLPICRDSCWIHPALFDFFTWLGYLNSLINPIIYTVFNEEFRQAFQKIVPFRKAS
D(2) dopamine receptor, sequence (P14416 whole entry): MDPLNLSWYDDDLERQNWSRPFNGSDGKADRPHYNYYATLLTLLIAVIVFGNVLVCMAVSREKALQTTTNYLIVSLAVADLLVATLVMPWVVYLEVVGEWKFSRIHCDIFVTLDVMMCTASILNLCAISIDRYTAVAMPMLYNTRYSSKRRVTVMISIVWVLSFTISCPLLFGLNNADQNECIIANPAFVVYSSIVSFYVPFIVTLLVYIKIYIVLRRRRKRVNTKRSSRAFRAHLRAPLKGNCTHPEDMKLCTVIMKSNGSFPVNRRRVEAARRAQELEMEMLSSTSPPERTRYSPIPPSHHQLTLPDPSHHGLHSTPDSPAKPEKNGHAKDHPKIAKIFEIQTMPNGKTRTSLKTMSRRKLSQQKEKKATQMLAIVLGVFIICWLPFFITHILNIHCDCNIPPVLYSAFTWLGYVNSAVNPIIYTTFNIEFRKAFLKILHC
5-hydroxytryptamine receptor 6, sequence (P50406 whole entry, the tested form may be a part): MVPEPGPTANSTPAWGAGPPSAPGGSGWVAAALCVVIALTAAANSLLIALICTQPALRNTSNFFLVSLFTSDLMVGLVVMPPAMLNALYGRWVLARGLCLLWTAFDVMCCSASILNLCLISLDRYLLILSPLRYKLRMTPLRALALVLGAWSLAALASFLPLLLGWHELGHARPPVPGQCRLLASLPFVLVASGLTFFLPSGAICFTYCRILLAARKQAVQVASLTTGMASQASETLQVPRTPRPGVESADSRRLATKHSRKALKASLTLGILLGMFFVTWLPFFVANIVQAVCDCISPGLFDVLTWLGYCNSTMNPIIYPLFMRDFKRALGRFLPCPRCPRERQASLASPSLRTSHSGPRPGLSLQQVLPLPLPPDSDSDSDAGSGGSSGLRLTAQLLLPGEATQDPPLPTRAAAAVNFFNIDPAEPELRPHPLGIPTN

What is called Ki is a measure of affinity in units of concentration, obtained from inhibition or displacement. Read a low Ki as a stronger hold on the target. Usually bioavailability stands for the share of a dose that reaches the circulation, judged against a reference dose that is usually intravenous. As usually defined, the clearance is the volume of plasma or blood freed of the substance per unit of time. As to `COc1ccc(S(=O)(=O)Nc2cc(Br)ccc2Br)cc1N1CCNCC1`, the Ki in [1] is above 5.01 µM; in data set [2] it was above 1.58 µM; in data set [3] it was above 10 µM; in data set [4], above 10 µM; in data set [5] it was above 10 µM; in data set [6], above 5.01 µM. The Ki was above 3.16 µM in data set [7]; 3.16 µM in data set [8]; 0.001 µM in data set [9]; above 2 µM in [13]; above 5.01 µM at D(3) dopamine receptor; above 10 µM at D(2) dopamine receptor. Further, in data set [14], the inhibition constant (Ki) is above 3.16 µM. Further, in the data set filed under Rattus norvegicus [10], the Distribution ratio is on record as 0.38. Moreover, the bioavailability in [11] came out at 20%. Besides, the clearance in data set [12] came to 43 mL/min/kg.
As to `COc1ccc(S(=O)(=O)Nc2cc(Cl)cc(Cl)c2Cl)cc1N1CCNCC1`, the Ki is above 10 µM in [1]; above 3.16 µM in data set [2]; above 10 µM in data set [3]; above 10 µM in [4]; above 10 µM in data set [5]; 1 µM in data set [6]. The Ki is 2 µM in data set [7]; above 10 µM in data set [8]; 0.002 µM in data set [15]; 0.002 µM in [9]; above 3.98 µM in data set [13]; above 3.98 µM on D(3) dopamine receptor. In addition, the Ki on D(2) dopamine receptor was above 10 µM; in data set [14] it was 3.98 µM. In addition, the Distribution ratio in the data set listed under Rattus norvegicus [10] was determined as 0.02. For the same compound, the bioavailability in data set [11] was above 80%. Moreover, the clearance in [12] was determined as 2 mL/min/kg.
For `COc1ccc(S(=O)(=O)Nc2cc(Br)cc(F)c2Br)cc1N1CCNCC1`, the Ki in data set [1] is above 3.98 µM; in data set [2] it was above 3.98 µM; in [3], above 10 µM; in data set [4], above 7.94 µM; in data set [5], above 10 µM; in data set [6], above 5.01 µM. Further, the Ki in data set [7] is above 3.98 µM; in [8] it was above 5.01 µM; in data set [16], above 10 µM; in [13] it was above 7.94 µM; on D(3) dopamine receptor, above 5.01 µM; on D(2) dopamine receptor, above 5.01 µM. In data set [14], this compound showed a Ki above 6.31 µM. In data set [12], the clearance is 14 mL/min/kg. Besides, the bioavailability in [17] stood at 65%.
The compound `COc1ccc(S(=O)(=O)Nc2cc(Cl)cc(Cl)c2)cc1N1CCNCC1` showed a Ki in data set [9] of 0.000631 µM. Moreover, the Distribution ratio in the data set filed under Rattus norvegicus [10] was 0.02. In addition, the bioavailability in [18] worked out at 51%. This compound also returned a clearance in [12] of 4 mL/min/kg. Further, the AUC in the data set on Rattus norvegicus [19] was 450 uM min uM-1.
As for `COc1ccc(S(=O)(=O)N2CCc3ccc(I)cc32)cc1N1CCNCC1`, the Ki was 1.26 µM in [1]; 0.2 µM in data set [2]; above 10 µM in data set [3]; above 3.98 µM in data set [4]; above 7.94 µM in [5]; 0.631 µM in data set [6]. For the same compound, the Ki in [7] was 0.631 µM; in [8], 3.98 µM; in [15] it was 0.000316 µM; in data set [9] it was 0.000316 µM; in [13] it was 1 µM; at D(3) dopamine receptor, 1 µM. The Ki is 2.51 µM at D(2) dopamine receptor and 0.501 µM in data set [14].
In [12], `COc1ccc(NS(=O)(=O)c2sc3ccc(Cl)cc3c2C)cc1N1CCNCC1` had a clearance of 8 mL/min/kg. For the same compound, the bioavailability in data set [17] was determined as 82%.

The values are drawn from ChEMBL document CHEMBL1134050, “Phenyl benzenesulfonamides are novel and selective 5-HT6 antagonists: identification of N-(2,5-dibromo-3-fluorophenyl)-4-methoxy-3-piperazin-1-ylbenzenesulfonamide (SB-357134)” (Bioorg Med Chem Lett, 2001).
